# Laboratory results as given in ChEMBL document CHEMBL4311948, “Exploring the Natural Piericidins as Anti-Renal Cell Carcinoma Agents Targeting Peroxiredoxin 1” (J Med Chem, 2019).
# pIC50, pKd: −log10 of the molar value. Active and inactive are the calls of the source. The calls are words filed in the database; no cut-off is given here.
# Key:
# HK-2 = test: Cytotoxicity against human HK2 cells assessed as reduction in cell viability measured after 72 hrs by CCK8 assay; assay type: cell-based; conditions: HK-2, 72 h
# How it was run: (§1)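 Cells were grown in 10% FBS medium: MEM for ACHN, RPMI1640 for OS-RC-2 and 786-O, DMEM for HK-2. They were seeded at 400–800 cells/well in 384-well plates and treated with a range of compound concentrations or solvent control, with sorafenib as positive control. After 72 h, CCK-8 absorbance was read at 450 nm in triplicate, and IC50 was taken from dose-response curves.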
# 786-0 = test: Cytotoxicity against human 786-O cells assessed as reduction in cell viability measured after 72 hrs by CCK8 assay; assay type: functional, cell-based; conditions: 786-0, 72 h; how it was run: as §1
# ACHN [1] = test: Cytotoxicity against human ACHN cells assessed as reduction in cell viability measured after 72 hrs by CCK8 assay; assay type: functional, cell-based; how it was run: as §1
# [2] = Toxicity in Balb/c nu/nu mouse xenografted with human ACHN cells assessed as decrease in body weight at 50 mg/kg, ip administered once daily for 21 days; conditions: in vivo, 504 h
# ACHN [3] = test: Cytotoxicity against human ACHN cells harboring shPRDX1 gene assessed as reduction in cell viability measured after 72 hrs by CCK8 assay; assay type: functional, cell-based
# How it was run: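 Transfectants were selected with puromycin (1 μg/mL), and knockdown was confirmed by immunoblot. Viability was read by CCK-8 after 72 h of compound exposure in 384-well plates at 400–800 cells/well in MEM with 10% FBS, and IC50 was taken from dose-response curves.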
# ACHN [4] = test: Antitumor activity against human ACHN cells xenografted in Balb/c nu/nu mouse assessed as tumor weight at 50 mg/kg, ip administered once daily for 21 days measured post-last dose by caliper method (reference value: 0.55 +/- 0.13 g); assay type: functional
# OS-RC-2 = test: Cytotoxicity against human OS-RC2 cells assessed as reduction in cell viability measured after 72 hrs by CCK8 assay; assay type: functional, cell-based; conditions: OS-RC-2, 72 h; how it was run: as §1
# [5] = Toxicity in Balb/c nu/nu mouse xenografted with human ACHN cells assessed as effect on survival at 50 mg/kg, ip administered once daily for 21 days; assay type: organism-based; conditions: in vivo, 504 h
# How it was run: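 Nude mice (Balb/c nu/nu) bearing ACHN flank xenografts received sorafenib tosylate 50 mg/kg, given as a 10× stock in Cremophor EL diluted in PBS. Treatment alongside PBS control for three weeks. Survival and body weight monitored.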
# ACHN [6] = test: Antitumor activity against human ACHN cells xenografted in Balb/c nu/nu mouse assessed as tumor weight at 0.8 mg/kg, ip administered once daily for 21 days measured post-last dose by caliper method (reference value: 0.55 +/- 0.13 g); assay type: functional
# How it was run: (§2)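 Male athymic Balb/c nu/nu mice, four weeks old, acclimatised 1 week. 10^7 ACHN cells in 0.2 mL PBS injected into the right flank. At about 150 mm3, mice randomised into PBS control or 0.8 mg/kg groups, dosed ip daily for three weeks. Tumours measured by caliper (volume = 0.5 × L × W²) with body weight recorded. Endpoint tumour weight, sections stained by H&E and TUNEL. Tissue lysed for immunoblot.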
# ACHN [7] = test: Down regulation of HK2 mRNA expression in human ACHN cells at 25 to 50 nM measured after 24 hrs by qRT-PCR analysis; assay type: functional, cell-based
# ACHN [8] = test: Down regulation of SLC2A1 mRNA expression in human ACHN cells at 25 to 50 nM measured after 24 hrs by qRT-PCR analysis; assay type: functional, cell-based
# ACHN [9] = test: Down regulation of HIF1A mRNA expression in human ACHN cells at 25 to 50 nM measured after 24 hrs by qRT-PCR analysis; assay type: functional, cell-based
# ACHN [10] = test: Down regulation of LDHA mRNA expression in human ACHN cells at 25 to 50 nM measured after 24 hrs by qRT-PCR analysis; assay type: functional, cell-based
# ACHN [11] = test: Down regulation of ETS1 mRNA expression in human ACHN cells at 25 to 50 nM measured after 24 hrs by qRT-PCR analysis; assay type: functional, cell-based
# [12] = target: T1, Peroxiredoxin-1 (Homo sapiens) (UniProt Q06830); test: Activation of PRDX1 in human ACHN cells assessed as reduction in reactive oxygen species level at 25 to 50 nM measured after 24 hrs by Cell-rox reagent-based flow cytometry
# T1 sequence (whole entry): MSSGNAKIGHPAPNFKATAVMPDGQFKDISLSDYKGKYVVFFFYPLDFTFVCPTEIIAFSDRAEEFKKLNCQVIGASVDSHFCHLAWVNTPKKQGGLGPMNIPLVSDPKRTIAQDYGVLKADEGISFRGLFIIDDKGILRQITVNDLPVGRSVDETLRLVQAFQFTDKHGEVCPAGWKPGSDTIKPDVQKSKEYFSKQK
# How it was run: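 ACHN cells grown 24 h in MEM + 10% FBS, reseeded at 2 × 10^4 cells/well and exposed to 0, 25 or 50 nM for 24 h. Harvested cells loaded with CellROX oxidative stress reagent 5 μM, 30 min at 37 °C in the dark, then read by flow cytometry. shPRDX1 line: stable knockdown selected with puromycin (1 μg/mL) before dosing. Mean ± SD.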
# ACHN [13] = test: Antitumor activity against human ACHN cells xenografted in Balb/c nu/nu mouse assessed as tumor growth inhibition at 0.8 mg/kg, ip administered once daily for 21 days measured post-last dose by TUNEL staining-based assay; assay type: functional, organism-based; how it was run: as §2
# [14] = Toxicity in Balb/c nu/nu mouse xenografted with human ACHN cells assessed as effect on survival at 0.8 mg/kg, ip administered once daily for 21 days; assay type: organism-based; conditions: in vivo, 504 h; how it was run: as §2
# ACHN [15] = test: Up regulation of PRDX1 mRNA expression in human ACHN cells at 25 to 50 nM measured after 24 hrs by qRT-PCR analysis; assay type: functional, cell-based
# [16] = target: T1, Peroxiredoxin-1 (Homo sapiens); test: Induction of PRDX1 nuclear translocation in human ACHN cells at 25 to 50 nM measured after 24 hrs by DAPI staining-based microscopic analysis; assay type: cell-based
# How it was run: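 ACHN cells exposed 24 h to 25 or 50 nM, fixed in 4% paraformaldehyde 10 min and permeabilised with 0.5% Triton X-100. Blocked with 10% FBS, 4 °C, 12 h. Stained with anti-PRDX1 overnight, FITC secondary 2 h RT, DAPI nuclear counterstain. Confocal imaging scored mean fluorescence intensity (n = 9).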
# Peroxiredoxin-1 = target: T2, Peroxiredoxin-1 (Homo sapiens, UniProt Q06830); test: Binding affinity to full-length human PRDX1 by surface plasmon resonance analysis
# T2 sequence (Q06830 whole entry): T1 sequence (whole entry)
# How it was run: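 Full-length human PRDX1 immobilised on a CM5 chip (Biacore T100). Analyte concentration series diluted in 10 mM Hepes pH 7.4, injected over the protein surface and a protein-free reference surface in a single step.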
# Mus musculus [17] = test: Up regulation of PRDX1 mRNA expression in human ACHN cells xenografted Balb/c nu/nu mouse at 0.8 mg/kg, ip administered once daily for 21 days measured post-last dose by qRT-PCR analysis; assay type: functional, organism-based
# [18] = Toxicity in Balb/c nu/nu mouse xenografted with human ACHN cells assessed as decrease in body weight at 0.8 mg/kg, ip administered once daily for 21 days; assay type: organism-based; conditions: in vivo, 504 h; how it was run: as §2
# ACHN [19] = test: Down regulation of MET mRNA expression in human ACHN cells at 25 to 50 nM measured after 24 hrs by qRT-PCR analysis; assay type: functional, cell-based
# ACHN [20] = test: Selectivity ratio of IC50 for cytotoxicity against human ACHN cells harboring shPRDX1 gene to IC50 for Cytotoxicity against human ACHN cells; assay type: functional
# ACHN [21] = test: Antitumor activity against human ACHN cells xenografted in Balb/c nu/nu mouse assessed as tumor growth inhibition at 0.8 mg/kg, ip administered once daily for 21 days measured post-last dose by H and E staining-based assay; assay type: functional, organism-based; how it was run: as §2
# ACHN [22] = test: Up regulation of nuclear PRDX1 expression in human ACHN cells at 25 to 50 nM measured after 24 hrs by immunoblot analysis; assay type: functional, cell-based
# How it was run: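 ACHN cells treated 24 h with 25 or 50 nM, then nuclear and cytosolic extracts prepared. Lysis in RIPA buffer, BCA quantitation, 30–50 μg protein resolved on 10% or 12% gels. Blotted with anti-PRDX1 (1:1000) and β-actin (1:3000), band ratio PRDX1/β-actin reported as fold change. Mean ± SD.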
# ACHN [23] = test: Down regulation of SOD2 mRNA expression in human ACHN cells at 25 to 50 nM measured after 24 hrs by qRT-PCR analysis; assay type: functional, cell-based
# ACHN [24] = test: Down regulation of EGFR mRNA expression in human ACHN cells at 25 to 50 nM measured after 24 hrs by qRT-PCR analysis; assay type: functional, cell-based
# Mus musculus [25] = test: Up regulation of PRDX1 expression in human ACHN cells xenografted Balb/c nu/nu mouse at 0.8 mg/kg, ip administered once daily for 21 days measured post-last dose by immunoblot analysis; assay type: functional, organism-based; how it was run: as §2
structure (smiles),measurement,setting,value
CNC(=O)c1cc(Oc2ccc(NC(=O)Nc3ccc(Cl)c(C(F)(F)F)c3)cc2)ccn1 [SORAFENIB],pIC50,HK-2,5.59
same,pIC50,786-0,4.89
same,pIC50,ACHN [1],5.48
same,Activity,[2],Toxic
same,IC50,ACHN [3]; achn,Not Active
same,Activity,ACHN [4],0.12 g
same,pIC50,OS-RC-2,4.85
same,Activity,[5],Non-Toxic
C/C=C(\C)[C@H](O[C@@H]1O[C@H](CO)[C@@H](O)[C@H](O)[C@H]1O)[C@H](C)/C=C(C)/C=C/C/C(C)=C/Cc1nc(OC)c(OC)c(O)c1C,pIC50,HK-2,< 4.00
same,Activity,ACHN [6],0.23 g
same,pIC50,786-0,< 4.00
same,Activity,ACHN [7],Active
same,pIC50,ACHN [1],6.68
same,pIC50,"ACHN [3]; Homo sapiens, ACHN, 72 h, read-out: IC50",6.02
same,Activity,ACHN [8],Active
same,Activity,ACHN [9],Active
same,Activity,ACHN [10],Active
same,Activity,ACHN [11],Active
same,Activity,[12],Active
same,TGI,ACHN [13],Active
same,Activity,[14],Non-Toxic
same,Activity,ACHN [15],Active
same,Activity,[16],Active
same,pKd,Peroxiredoxin-1,5.74
same,Activity,Mus musculus [17],Active
same,Activity,[18],Non-Toxic
same,Activity,ACHN [19],Active
same,pIC50,OS-RC-2,< 4.00
same,Ratio IC50,ACHN [20],4
same,TGI,ACHN [21],Active
same,Activity,ACHN [22],Active
same,Activity,ACHN [23],Active
same,Activity,ACHN [24],Active
same,Activity,Mus musculus [25],Active
